Assay outcomes from PubChem BioAssay.
The list is not random: actives were taken first. Their share in the collection is about 2.9%.
S100A4 inh HTS: inhibitors of human S100A4 binding to myosin IIA peptide. inhibition, % at 10.7 µM. S100A4/TAMRA-MyoIIA peptide fluorescence polarization. P26447. 0.14% of 360,000 active. AID 652163;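 active = mean inhibition of at least 70% across replicates, with every replicate also reaching that level; inconclusive = mean inhibition reaches 70% but some replicates fall short; inactive = mean inhibition below 70%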
Target sequence (P26447 whole entry, looked up): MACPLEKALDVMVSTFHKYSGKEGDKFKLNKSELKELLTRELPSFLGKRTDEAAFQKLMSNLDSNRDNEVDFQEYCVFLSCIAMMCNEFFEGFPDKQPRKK
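Material: S100A4 monomer protein / Buffer or medium: 50 mM HEPES pH 7.2, 10 mM CaCl2, 100 mM KCl / Times: 5 min incubation before reading / Benchmarks: neutral control DMSO, positive control TFP / Reagent: labelled myosin peptide probe, 5 nM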
Statin myotox sup: suppression of simvastatin myotoxicity. rescue of ATP level, % at 7.49 µM. 0.78% of 330,000 active. C2C12 myotubes + simvastatin, ATP luminescence, 48 h; scaled: DMSO 0, geranylgeraniol control 100;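 active = mean ATP rescue above about 67%, or every replicate alone reaching that limit, limit read from the data, passing the limit was not always enough; inconclusive = no clear call, values can overlap the other calls; inactive = mean under the limit and some replicate under it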;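 note: myotubes were challenged with 10 µM simvastatin during compound exposure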
DENV2 CPE: protects cells from dengue virus 2 cytopathic effect; DENV2-infected cells, cytopathic effect rescue, plate reader; CPE inhibition, % at 9.99 µM; 1.7% of 350,000 active; in the data active = CPE inhibition above about 20%, passing the limit was not always enough; inconclusive = no clear call, values can overlap the other calls; tested in BHK-21 cells;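 note: 0% = median of neutral control wells and 100% = median of positive control wells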
SIRT5 block: inhibitors of human sirtuin-5 desuccinylase; Q9NXA8; Purified SirT5, succinyl-peptide AMC, trypsin-coupled fluorescence; inhibition, % at 15 µM; 1.1% of 330,000 active; in the data active = inhibition above about 15%; inconclusive = no clear call, values can overlap the other calls
Target sequence (Q9NXA8 whole entry, looked up): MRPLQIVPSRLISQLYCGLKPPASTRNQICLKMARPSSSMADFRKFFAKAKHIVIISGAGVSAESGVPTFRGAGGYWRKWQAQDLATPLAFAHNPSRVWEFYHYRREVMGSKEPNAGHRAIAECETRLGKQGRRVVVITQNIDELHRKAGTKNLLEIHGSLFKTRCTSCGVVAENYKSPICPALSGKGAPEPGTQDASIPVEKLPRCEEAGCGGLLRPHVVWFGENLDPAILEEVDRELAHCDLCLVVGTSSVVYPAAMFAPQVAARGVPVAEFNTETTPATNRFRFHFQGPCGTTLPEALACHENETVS
PGC1a acetyl inh: modulators of PGC1a acetylation; U2OS PGC1a acetylation, AlphaScreen anti-acetyl-lysine; with virally co-expressed GCN5 acetyltransferase; inhibition, % at 15.6 µM; 0.17% of 350,000 active;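 active = every replicate shows inhibition of at least 40%; inconclusive = mean inhibition at least 40% but some replicate below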;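 note: 0% = neutral control wells and 100% = positive control wells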
Starred values were filed as active, the others as inactive; ? = inconclusive; . = no result given.

SMILES | S100A4 inh HTS | Statin myotox sup | DENV2 CPE | SIRT5 block | PGC1a acetyl inh
COc1ccc(CNC(=O)CCNC(=O)c2ccco2)cc1OC | -2 | -9 | 39* | -3 | 1
CCOC(=O)N1CCN(S(=O)(=O)c2ccc3[nH]cc(C(=O)O)c(=O)c3c2)CC1 | . | 97* | . | . | 4
C[C@H]1CN([C@@H](C)CO)C(=O)c2cc(NC(=O)CCN3CCOCC3)ccc2O[C@@H]1CN(C)CC1CCCCC1 | 0 | 25 | 16 | . | 6
CCOC(=O)[C@]12CCC=C1N(Cc1cccc3ccccc13)C(=O)[C@H](CC(=O)NCc1cccc3ccccc13)C2 | -6 | . | 11 | -8 | .
CO[C@@H]1CN(C)C(=O)c2ccc(NC(=O)CC(F)(F)F)cc2OC[C@H](C)N(S(=O)(=O)c2cn(C)cn2)C[C@H]1C | -6 | . | -6 | 3 | 0
CCN1CCCC1CNC(=O)c1c(O)c2c([nH]c1=O)CCCC2 (centres undefined) | . | 119* | . | . | 11
Cc1cccc(N=O)n1 | -3 | . | 0 | . | .
N#CCCN1CCNCC1 | . | 132* | . | . | 11
C[C@H](CO)N1C[C@H](C)[C@@H](CN(C)C(=O)C2CCC2)Oc2ncc(C#CCc3ccccc3)cc2C1=O | -25 | 3 | 60* | -3 | 0
Cc1ccc(C)c(OCC(=O)NCC(C)(C)N2CCOCC2)c1 | 1 | -2 | 7 | 4 | -1
Cc1cc(C(=O)Nc2cccc3c2O[C@@H](CN(C)Cc2ccc(C(=O)O)cc2)[C@@H](C)CN([C@H](C)CO)C3=O)n(C)n1 | -6 | -3 | 50* | -4 | -2
CC[C@]12c3[nH]c4cc(CCC(=O)N(C)C)ccc4c3CCN1C(=O)[C@@H](CC(=O)NCCC1=CCCCC1)C[C@@H]2C(=O)N1CCN(C(=O)c2ccco2)CC1 | -6 | 5 | 25* | -3 | .
C[C@@H]1CN([C@H](C)CO)C(=O)c2cc(NC(=O)Nc3ccc(C(F)(F)F)cc3)ccc2O[C@H]1CN(C)Cc1ccc(C(=O)Nc2ccccc2N)cc1 | -7 | . | 22* | 8 | 1
C[C@H]1CN([C@@H](C)CO)C(=O)c2cc(NC(=O)C3CC3)ccc2O[C@H]1CN(C)S(=O)(=O)c1cn(C)cn1 | -5 | -2 | 2 | 29* | -20
COc1ccc(C(O)(CC(C)C)C(CN2CCOCC2)c2ccccc2)cc1 (centres undefined) | -4 | 30 | 19 | 2 | -18
COCC(=O)N1[C@H](CO)[C@@H](c2ccccc2-c2cccc(F)c2)[C@@H]1C#N | 5 | . | -5 | 4 | 2
O=C(CCc1ccccc1)Nc1ccc(N2CCOCC2)cc1 | . | -4 | . | . | 4
NC(=O)CCCn1c(C(=O)c2ccc(Cl)cc2)c2ccc([N+](=O)[O-])cc2[n+]1[O-] | 0 | 50 | -8 | . | 7
COc1ccc2c3c(n(C)c2c1)[C@H](CO)N(C(=O)c1ccccc1)CC31CN(Cc2ccccc2OC)C1 | . | . | -3 | . | -16
C[C@H]1CN([C@@H](C)CO)C(=O)c2cc(C3=CCCC3)cnc2O[C@@H]1CN(C)Cc1cccc(F)c1 | 7 | -11 | -4 | 5 | -26
C[C@@H]1CCCCO[C@H](CN(C)Cc2ccc(C(=O)O)cc2)[C@H](C)CN([C@H](C)CO)C(=O)c2cc(NC(=O)c3ccncc3)ccc2O1 | 1 | . | 42* | -3 | -6
Cc1noc(C)c1NC(=O)N(C)C[C@H]1Oc2ccc(NC(=O)NC3CCCCC3)cc2CC(=O)N([C@H](C)CO)C[C@H]1C | 3 | 1 | 22* | . | -8
CCC(c1nnnn1C1CCCC1)N1CCN(c2ccccc2F)CC1 (centres undefined) | . | 124* | . | . | 5
OC(CSc1nnnn1-c1ccccc1)Cn1c2ccccc2c2ccccc21 (centres undefined) | 4 | . | 21* | . | .
COCc1c(C(=O)OC)nnn1-c1ccccc1 | . | 130* | . | . | -3
SMILES | S100A4 inh HTS | Statin myotox sup | DENV2 CPE | SIRT5 block | PGC1a acetyl inh
Cc1ccc(S(=O)(=O)Nc2ccc3c(c2)C(=O)N([C@H](C)CO)C[C@@H](C)[C@@H](CN(C)Cc2ccc(Cl)c(Cl)c2)OCCCC[C@H](C)O3)cc1 | 0 | . | 19 | 8 | 13
O=C(N[C@@H]1CC[C@H](CC(=O)N2CCCCC2)O[C@@H]1CO)c1ccc2c(c1)OCO2 | -7 | -1 | ? | 3 | 3
CCCC#Cc1ccc2c(c1)O[C@@H](CN(C)C(=O)c1cnccn1)[C@@H](C)CN([C@H](C)CO)S2(=O)=O | 2 | 8 | 5 | -2 | -10
CCCn1c(SCC(=O)c2ccc(OC)c(OC)c2)nc2c1c(=O)n(C)c(=O)n2C | . | 130* | . | . | -2
COCCNC(=O)C[C@@H]1C[C@H]2c3cc(NC(=O)CN(C)C)ccc3O[C@H]2[C@H](CO)O1 | 3 | 2 | . | -1 | 1
C[C@@H]1CN([C@@H](C)CO)C(=O)c2cc(-c3cccnc3)cnc2O[C@@H]1CN(C)C(=O)Nc1ccccc1 | 14 | -1 | -1 | -5 | 0
C[C@H]1CCCCO[C@H](CN(C)S(=O)(=O)c2ccc(Cl)cc2)[C@@H](C)CN([C@@H](C)CO)C(=O)c2cc(NS(=O)(=O)c3ccccc3)ccc2O1 | -35 | . | 3 | 28* | -6
COc1ccc(NC(=O)Nc2ccc3c(c2)OC[C@H](C)NC[C@@H](C)[C@H](OC)CN(C)C3=O)cc1 | -12 | -2 | -5 | 1 | .
C[C@H]1CN([C@@H](C)CO)C(=O)c2cc(NS(=O)(=O)c3ccc(F)cc3)ccc2O[C@H]1CN(C)S(=O)(=O)c1ccc(Cl)cc1 | 1 | . | 26* | -3 | -5
C[C@H]1CCCCO[C@H](CN(C)S(=O)(=O)c2cccs2)[C@@H](C)CN([C@@H](C)CO)C(=O)c2cc(NC(=O)c3ccccc3)ccc2O1 | . | . | 36* | . | -6
O=C(CN1CCOCC1)N1CCCCN2[C@H](CO)[C@@H](c3ccc(C#Cc4ccccc4)cc3)[C@@H]2C1 | -4 | . | 14 | 1 | 10
C[C@H](NC(=O)C[C@@H]1CC[C@H]2[C@@H](COC[C@H](O)CN2C(=O)Nc2ccccc2)O1)c1ccccc1 | 1 | 2 | 31* | -3 | 0
C[C@@H]1CN([C@@H](C)CO)C(=O)Cc2cc(NS(=O)(=O)c3ccccc3)ccc2O[C@@H]1CN(C)Cc1ccc(-c2ccccc2)cc1 | 29 | 15 | 44* | 11 | 16
O=[N+]([O-])c1cc(-c2ncccn2)c([N+](=O)[O-])s1 | -1 | 1 | 10 | 1 | 61*
